Assays:
Format in all cases: ADME, organism-based
[1] = AUC (0 to 24 hrs) in Sprague-Dawley rat at 10 mg/kg, iv after 5 mins to 24 hrs by LC-MS/MS analysis; parameters: time < 24 hr, dose 10 mg/kg, route intravenous; settings: in vivo
Summary of the method: (§1)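 Male SD rats, n=5 per group, single iv bolus: 5 mg/kg in 5% DMSO/5% Tween-80 in saline, or 10 mg/kg tartrate salt in water. Plasma sampled predose and at 5, 15, 30 min and 1, 3, 5, 7, 24 h. Drug measured by LC-MS. Parameters by noncompartmental analysis of mean concentrations.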

[2] = Volume of distribution at steady state in Sprague-Dawley rat at 10 mg/kg, iv after 5 mins to 24 hrs by LC-MS/MS analysis; settings: in vivo, read-out: Vdss; summary of the method: as §1
[3] = AUC (0 to 24 hrs) in Sprague-Dawley rat at 50 mg/kg, po after 0.5 to 24 hrs by LC-MS/MS analysis; parameters: time < 24 hr, dose 50 mg/kg, route oral; settings: in vivo
[4] = Cmax in Sprague-Dawley rat at 50 mg/kg, po after 0.5 to 24 hrs by LC-MS/MS analysis; parameters: dose 50 mg/kg, route oral; settings: in vivo
[5] = Tmax in Sprague-Dawley rat at 50 mg/kg, po after 0.5 to 24 hrs by LC-MS/MS analysis; settings: in vivo

CCN(CC)CCN(Cc1ccc(-c2ccc(C(F)(F)F)cc2)cc1)C(=O)Cn1c(SCc2ccc(F)cc2)nc(=O)c2c1CCC2 [DARAPLADIB]
AUC(0-t) at 24 h [1]: 1200 ng·h/mL
Vd [2]: 34.4 L/kg
AUC(0-t) at 24 h [3]: 1300 ng·h/mL
Cmax [4]: 115 ng/mL
Tmax [5]: 4.2 h

From ChEMBL document CHEMBL3792272, “Discovery of Potent and Orally Active Lipoprotein-Associated Phospholipase A2 (Lp-PLA2) Inhibitors as a Potential Therapy for Diabetic Macular Edema” (J Med Chem, 2016)
